Measurements as given in ChEMBL document CHEMBL1148391, “Discovery of 4-substituted pyrrolidone butanamides as new agents with significant antiepileptic activity” (J Med Chem, 2004).

Legend:
Mus musculus [1] = test: In vivo dose required to protect 50% audiogenic seizure prone mice against clonic convulsions; type: functional
Summary of the method: (§1)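 Genetically sound-sensitive DBA-derived mice, male or female, 14–28 g, N = 10 per group. Compound given ip 60 min before stimulus at log-spaced doses, generally 1.0 × 10^-5 to 1.0 × 10^-3 mol/kg, with a vehicle control group. After 30 s orientation, a 90 dB, 10–20 kHz tone was given for 30 s. Clonic convulsions were scored. ED50 with 95% confidence limits came from probit analysis.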

[2] = target: Synaptic vesicle glycoprotein 2A (Rattus norvegicus) (UniProt Q02563); test: In vitro inhibitory activity against [3H](2S)-2-[4-(3-azidophenyl)-2-oxopyrrolidin-1-yl]butanamide binding to levetiracetam binding site; parameters: concentration or dose not given beside the values; settings: concentration not given here
Synaptic vesicle glycoprotein 2A (Rattus norvegicus), sequence (Q02563 whole entry): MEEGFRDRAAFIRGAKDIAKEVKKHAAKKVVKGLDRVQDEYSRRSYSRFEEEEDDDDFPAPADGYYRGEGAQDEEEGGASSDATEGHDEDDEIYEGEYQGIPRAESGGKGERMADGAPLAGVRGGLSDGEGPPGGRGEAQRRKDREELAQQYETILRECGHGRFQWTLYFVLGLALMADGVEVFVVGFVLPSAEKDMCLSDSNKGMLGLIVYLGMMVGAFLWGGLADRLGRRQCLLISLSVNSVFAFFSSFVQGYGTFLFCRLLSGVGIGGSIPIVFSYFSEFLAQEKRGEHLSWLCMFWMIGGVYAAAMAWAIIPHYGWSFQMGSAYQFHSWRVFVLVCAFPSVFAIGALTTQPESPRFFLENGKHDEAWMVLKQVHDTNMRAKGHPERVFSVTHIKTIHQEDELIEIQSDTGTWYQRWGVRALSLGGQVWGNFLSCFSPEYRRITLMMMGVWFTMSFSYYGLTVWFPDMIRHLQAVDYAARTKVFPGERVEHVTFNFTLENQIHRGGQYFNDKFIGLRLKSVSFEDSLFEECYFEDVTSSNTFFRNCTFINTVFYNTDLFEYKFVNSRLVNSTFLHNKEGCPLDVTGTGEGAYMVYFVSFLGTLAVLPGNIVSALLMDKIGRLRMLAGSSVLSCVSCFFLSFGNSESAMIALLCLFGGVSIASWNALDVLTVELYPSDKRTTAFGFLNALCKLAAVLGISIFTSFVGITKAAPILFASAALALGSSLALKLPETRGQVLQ
Summary of the method: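 Rat cerebral cortex membranes (male Sprague-Dawley, 200–250 g), homogenised in Tris-HCl/sucrose at 4 °C, washed, preincubated 15 min at 37 °C. Binding: 4 °C for 120 min in 50 mmol/L Tris-HCl pH 7.4 with 2 mmol/L MgCl2, 1–2 × 10^-9 mol/L tritiated azidophenyl radioligand, rising test concentrations. Nonspecific binding with 10^-3 mol/L levetiracetam. Rapid filtration, scintillation counting. pIC50 is the mean of two independent determinations.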

[3] = Half life at 1 mg/kg was determined in rat; type: ADME, organism-based; parameters: dose 1 mg/kg; settings: in vivo
[4] = Oral bioavailability at 1 mg/kg was determined in rat; type: ADME, organism-based; settings: in vivo, read-out: Bioavailabiility
[5] = Total clearance at 1 mg/kg was determined in rat; type: ADME, organism-based; parameters: dose 1 mg/kg; settings: in vivo
[6] = Maximum time to achieve peak plasma concentration was determined in rat at 1 mg/kg; type: ADME, organism-based; parameters: dose 1 mg/kg
Mus musculus [7] = test: In vivo dose required to protect 50% audiogenic seizure prone mice against clonic convulsions; value ranges from 59 to 281; type: functional; summary of the method: as §1
Mus musculus [8] = test: In vivo dose required to protect 50% audiogenic seizure prone mice against clonic convulsions; value ranges from 143 to 283; type: functional; summary of the method: as §1
[9] = Total clearance at 10 mg/kg was determined in rat; type: ADME, organism-based; parameters: dose 10 mg/kg; settings: in vivo
[10] = Maximum time to achieve peak plasma concentration was determined in rat at 10 mg/kg; type: ADME, organism-based; parameters: dose 10 mg/kg
[11] = Half life at 10 mg/kg was determined in rat; type: ADME, organism-based; parameters: dose 10 mg/kg; settings: in vivo
[12] = Oral bioavailability at 10 mg/kg was determined in rat; type: ADME, organism-based; settings: in vivo, read-out: Bioavailabiility
Mus musculus [13] = test: In vivo dose required to protect 50% audiogenic seizure prone mice against clonic convulsions; value ranges from 102 to 715; type: functional; summary of the method: as §1

| Compound | ED50 (Mus musculus [1]) [µmol/kg] | inhibition [2] [%] | other results |
| --- | --- | --- | --- |
| CC[C@@H](C(=N)S)N1CCCC1=O | 1000 | < 20 | – |
| CC[C@@H](C(N)=O)N1CC(CC(C)(C)C)CC1=O (some centres undefined) | 1000 | – | – |
| CC[C@@H](C(N)=O)N1C[C@H](CSC)CC1=O | 160 | – | – |
| CCCC1(CCC)CC(=O)N([C@@H](CC)C(N)=O)C1 | 1000 | < 30 | – |
| CCC(C(N)=O)N1CC(C(C)C)CC1=O (centres undefined) | 360 | – | – |
| CCC1CC(=O)N([C@@H](CC)C(N)=O)C1 (some centres undefined) | 87 | – | – |
| CC[C@@H](C(=O)NC)N1CCCC1=O | 1800 | – | – |
| CCC[C@H]1CC(=O)N([C@@H](CC)C(N)=O)C1 | 44 | – | – |
| CC[C@@H](C(N)=O)N1CC(NC(=O)OC)CC1=O (some centres undefined) | 540 | – | – |
| CC[C@@H](C(=O)NO)N1CCCC1=O | 1000 | – | – |
| CC[C@@H](C(=O)Nc1ccccc1)N1CCCC1=O | 560 | < 20 | – |
| CC[C@@H](C(=O)NOC)N1CCCC1=O | 1000 | < 20 | – |
| CCC(C(N)=O)N1CC(COC)CC1=O (centres undefined) | 400 | – | – |
| CC[C@@H](C(N)=O)N1C[C@H](C(=O)OC)CC1=O | 1000 | < 20 | – |
| CC[C@@H](C(=N)NO)N1CCCC1=O | 1000 | < 20 | – |
| CC(C)C(C(N)=O)N1CCCC1=O (centres undefined) | 890 | – | – |
| CC[C@@H](C(N)=O)N1C[C@H](CI)CC1=O | 13 | – | half-life [3]: 2 h; bioavailability [4]: 100%; clearance [5]: 4.8 mL/min/kg; Tmax [6]: 0.8 h |
| CC[C@@H](C(N)=O)N1CCC(C)(CC)C1=O (some centres undefined) | 1000 | < 20 | – |
| CC[C@@H](C(N)=O)N1C[C@H](CCl)CC1=O | 25 | – | – |
| CC[C@@H](C(N)=O)N1CC(N)CC1=O (some centres undefined) | – | < 20 | – |
| CC(C)(C)[C@@H](C(N)=O)N1CCCC1=O | – | < 20 | – |

| Compound | ED50 (Mus musculus [1]) [µmol/kg] | inhibition [2] [%] | other results |
| --- | --- | --- | --- |
| CCCCCCCCN(C(=O)Cc1ccc(Cl)cc1)C(CC)C(N)=O (centres undefined) | 1000 | – | – |
| CCC[C@@H](C(N)=O)N1CCCC1=O | – | – | ED50 (Mus musculus [7]): 190 µmol/kg |
| CC[C@@H](C(=O)N(C)O)N1CCCC1=O | 1000 | – | – |
| CC(C)(C(N)=O)N1CCCC1=O | – | < 20 | – |
| CCC(C(N)=O)N1CC(Cc2ccccc2)CC1=O (centres undefined) | 1000 | – | – |
| CC[C@@H](C(N)=O)N1C(=O)CCC1C (some centres undefined) | 1000 | – | – |
| CCC(C(N)=O)N1CC(C(F)(F)F)CC1=O (centres undefined) | 1000 | < 20 | – |
| CC[C@@H](C(=O)NCc1ccccc1)N1CCCC1=O | 560 | < 30 | – |
| CCCC1(C)CC(=O)N([C@@H](CC)C(N)=O)C1 (some centres undefined) | 400 | – | – |
| CCC[C@H](C(N)=O)N1CCCC1=O | 1000 | – | – |
| CC[C@@H](C(=O)NN)N1CCCC1=O | 1000 | – | – |
| CC[C@@H](C(N)=O)N1CCCC1=O [LEVETIRACETAM] | – | – | ED50 (Mus musculus [8]): 180 µmol/kg |
| CCCCCC1CCC(=O)N1C(CC)C(N)=O (centres undefined) | – | < 20 | – |
| CC[C@@H](C(N)=O)N1C[C@H](CF)CC1=O | 370 | – | – |
| CC[C@@H](C(=O)O)N1CCCC1=O | 3200 | < 20 | – |
| CC[C@@H](C(=N)N)N1CCCC1=O | 1000 | – | – |
| CC[C@H](C(N)=O)N1CCCC1=O [LEVITIRACETAM] | 1000 | – | – |
| CC[C@@H](C(N)=O)N1C[C@H](CN2CCCC2)CC1=O | 320 | < 20 | – |
| CCCCCCN(CCCCCC)C(=O)[C@H](CC)N1CCCC1=O | 560 | < 20 | – |
| CC[C@@H](C(N)=O)N1C[C@H](C)CC1=O | 110 | – | – |
| CC[C@@H](C(N)=O)N1C[C@H](CN=[N+]=[N-])CC1=O | 3.6 | – | – |

| Compound | ED50 (Mus musculus [1]) [µmol/kg] | inhibition [2] [%] | other results |
| --- | --- | --- | --- |
| CC[C@@H](C(=O)N(C)OC)N1CCCC1=O | 1000 | < 20 | – |
| CCC[C@@H]1CC(=O)N([C@@H](CC)C(N)=O)C1 [BRIVARACETAM] | 14 | – | clearance [9]: 4.67 mL/min/kg; Tmax [10]: 0.5 h; half-life [11]: 1.7 h; bioavailability [12]: 100% |
| CC[C@@H](C(N)=O)N1CCC(CO)C1=O (some centres undefined) | – | < 20 | – |
| CC[C@@H](C(N)=O)N1C[C@H](CNS(=O)(=O)c2ccccc2)CC1=O | 1000 | < 20 | – |
| CC[C@@H](C(N)=O)N1C[C@H](C(=O)O)CC1=O | 1000 | < 20 | – |
| NC(=O)CN1CCCC1=O [PIRACETAM] | 10000 | – | – |
| CCOC(=O)[C@H](CC)N1CCCC1=O | – | < 20 | – |
| C[C@@H](C(N)=O)N1CCCC1=O | – | – | ED50 (Mus musculus [13]): 504 µmol/kg |
| CCCCC1CC(=O)N(C(CC)C(N)=O)C1 (centres undefined) | 480 | – | – |
| CCC(C(N)=O)N1C(=O)CCC1(C)C (single isomer, unassigned) | 1000 | – | – |
| CC[C@@H](C(N)=O)N(C)C(C)=O | 1800 | – | – |
| NCCCC(C(N)=O)N1CCCC1=O (centres undefined) | – | < 20 | – |
| CC[C@@H](C(N)=O)N1C[C@H](CO[N+](=O)[O-])CC1=O | 25 | – | – |
| CC[C@@H](C(N)=O)N1CC(CC2CC2)CC1=O (some centres undefined) | 33 | – | – |
| CCCN(C(C)=O)C(CC)C(N)=O (centres undefined) | – | < 20 | – |
| CC[C@@H](C(N)=O)N1C[C@H](CBr)CC1=O | 180 | – | – |
| CC[C@@H](C(N)=O)N1CCC(C)C1=O (some centres undefined) | 1000 | – | – |
| CCC(C(N)=O)N1C[C@H](CO)CC1=O (some centres undefined) | – | < 20 | – |
| CCC(C(N)=O)N1CCC(Cc2ccccc2)C1=O (centres undefined) | 320 | < 20 | – |
| CC[C@@H](C(N)=O)N1C[C@H](C(N)=O)CC1=O | 1000 | < 20 | – |
| CCC(C(N)=O)N1CC(O)CC1=O (centres undefined) | 1000 | < 20 | – |
